The results in this text go back to ChEMBL document CHEMBL1150108, “Isolation of S-n-butylcysteine sulfoxide and six n-butyl-containing thiosulfinates from Allium siculum” (2002).

For orientation: zone of inhibition means the size of the clear area around the sample on an inoculated plate.

Type in all cases: functional
In experiment [1] the test system is Klebsiella pneumoniae subsp. pneumoniae. The experiment is described as follows: Antibacterial activity against Klebsiella pneumoniae subsp. pneumoniae ATCC 13833 at 10 ug/disk after overnight incubation by agar diffusion test. To be noted: for zone of inhibition at 10 µg/disc: read-out: Diameter of inhibition zone. In a few lines:
(§1)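 Disk diffusion on agar plates seeded with the named strain. Test samples were dissolved in EtOH, and a 10 µL aliquot was applied to a 6 mm paper disk to give 10, 250 or 500 µg per disk. Commercial antibiotic disks served as controls. Plates were incubated overnight at 37 °C, and the diameter of the inhibition zone around each disk was read in mm.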
In general terms: A growth-free zone around the sample is the usual read-out of agar diffusion tests.

The test system of experiment [2] is Stenotrophomonas maltophilia. The experiment is described as follows: Antibacterial activity against Stenotrophomonas maltophilia ATCC 13637 at 10 ug/disk after overnight incubation by agar diffusion test. To be noted: for zone of inhibition at 10 µg/disc: read-out: Diameter of inhibition zone. Summed up:
as §1

The subject of experiment [3] is Streptococcus agalactiae. Briefly: Antibacterial activity against Streptococcus agalactiae ATCC 13813 at 10 ug/disk after overnight incubation by agar diffusion test. To be noted: for zone of inhibition at 10 µg/disc: read-out: Diameter of inhibition zone. In a few lines: as §1
Experiment [4] deals with Bacillus cereus. The experiment is described as follows: Antibacterial activity against Bacillus cereus ATCC 11778 at 10 ug/disk after overnight incubation by agar diffusion test. The following applies: for zone of inhibition at 10 µg/disc: read-out: Diameter of inhibition zone. In a few lines:
as §1

Experiment [5] deals with Pseudomonas aeruginosa. The experiment is described as follows: Antibacterial activity against Pseudomonas aeruginosa ATCC 27853 at 10 ug/disk after overnight incubation by agar diffusion test. To be noted: read-out: Diameter of inhibition zone. In a few lines: as §1
For experiment [6], the system named is Klebsiella pneumoniae subsp. pneumoniae. Briefly: Antibacterial activity against Klebsiella pneumoniae subsp. pneumoniae ATCC 13833 at 500 ug/disk after overnight incubation by agar diffusion test. The following applies: read-out: Diameter of inhibition zone. Summed up: as §1
Experiment [7] concerns Escherichia coli. Briefly: Antibacterial activity against Escherichia coli ATCC 25922 at 250 ug/disk after overnight incubation by agar diffusion test. The following applies: read-out: Diameter of inhibition zone. Summed up: as §1
For experiment [8], the system named is Bacillus cereus. The experiment is described as follows: Antibacterial activity against Bacillus cereus ATCC 11778 at 250 ug/disk after overnight incubation by agar diffusion test. To be noted: read-out: Diameter of inhibition zone. In a few lines: as §1
Experiment [9] has as its system Staphylococcus aureus. The experiment is described as follows: Antibacterial activity against Staphylococcus […] at 10 ug/disk after overnight incubation by agar diffusion test. The following applies: read-out: Diameter of inhibition zone. Summed up:
as §1

Experiment [10] relates to Staphylococcus aureus. Briefly: Antibacterial activity against Staphylococcus […] at 250 ug/disk after overnight incubation by agar diffusion test. To be noted: read-out: Diameter of inhibition zone. In a few lines: as §1
In experiment [11] the test system is Stenotrophomonas maltophilia. Briefly: Antibacterial activity against Stenotrophomonas maltophilia ATCC 13637 at 250 ug/disk after overnight incubation by agar diffusion test. To be noted: read-out: Diameter of inhibition zone. In a few lines:
as §1

Experiment [12] relates to Bacillus cereus. Briefly: Antibacterial activity against Bacillus cereus ATCC 11778 at 500 ug/disk after overnight incubation by agar diffusion test. To be noted: read-out: Diameter of inhibition zone. In a few lines: as §1
Experiment [13] deals with Escherichia coli. The experiment is described as follows: Antibacterial activity against Escherichia coli ATCC 25922 at 10 ug/disk after overnight incubation by agar diffusion test. To be noted: read-out: Diameter of inhibition zone. Summed up: as §1
Experiment [14] deals with Streptococcus agalactiae. Briefly: Antibacterial activity against Streptococcus agalactiae ATCC 13813 at 250 ug/disk after overnight incubation by agar diffusion test. To be noted: read-out: Diameter of inhibition zone. In a few lines:
as §1

Experiment [15] concerns Stenotrophomonas maltophilia. The experiment is described as follows: Antibacterial activity against Stenotrophomonas maltophilia ATCC 13637 at 500 ug/disk after overnight incubation by agar diffusion test. The following applies: read-out: Diameter of inhibition zone. In a few lines: as §1
For experiment [16], the system named is Streptococcus agalactiae. The experiment is described as follows: Antibacterial activity against Streptococcus agalactiae ATCC 13813 at 500 ug/disk after overnight incubation by agar diffusion test. The following applies: read-out: Diameter of inhibition zone. Summed up: as §1
Experiment [17] relates to Escherichia coli. Briefly: Antibacterial activity against Escherichia coli ATCC 25922 at 500 ug/disk after overnight incubation by agar diffusion test. To be noted: read-out: Diameter of inhibition zone. Summed up:
as §1

Experiment [18] relates to Pseudomonas aeruginosa. The experiment is described as follows: Antibacterial activity against Pseudomonas aeruginosa ATCC 27853 at 250 ug/disk after overnight incubation by agar diffusion test. To be noted: read-out: Diameter of inhibition zone. In a few lines:
as §1

Experiment [19] has as its system Klebsiella pneumoniae subsp. pneumoniae. The experiment is described as follows: Antibacterial activity against Klebsiella pneumoniae subsp. pneumoniae ATCC 13833 at 250 ug/disk after overnight incubation by agar diffusion test. To be noted: read-out: Diameter of inhibition zone. Summed up:
as §1

For experiment [20], the system named is Staphylococcus aureus. The experiment is described as follows: Antibacterial activity against Staphylococcus […] at 500 ug/disk after overnight incubation by agar diffusion test. To be noted: read-out: Diameter of inhibition zone. Summed up: as §1
In experiment [21] the test system is Pseudomonas aeruginosa. The experiment is described as follows: Antibacterial activity against Pseudomonas aeruginosa ATCC 27853 at 500 ug/disk after overnight incubation by agar diffusion test. To be noted: read-out: Diameter of inhibition zone. In a few lines:
as §1

The subject of experiment [22] is Streptococcus agalactiae. Briefly: Antibacterial activity against Streptococcus agalactiae ATCC 13813 at 30 ug/disk after overnight incubation by agar diffusion test. The following applies: read-out: Diameter of inhibition zone. In a few lines: (§2)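 Commercial antibiotic control disks were placed on agar plates seeded with the named strain. Plates were incubated overnight at 37 °C, and the diameter of the inhibition zone around each disk was measured in mm.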

The test system of experiment [23] is Pseudomonas aeruginosa. Briefly: Antibacterial activity against Pseudomonas aeruginosa ATCC 27853 at 30 ug/disk after overnight incubation by agar diffusion test. The following applies: read-out: Diameter of inhibition zone. Summed up: as §2
Experiment [24] has as its system Stenotrophomonas maltophilia. The experiment is described as follows: Antibacterial activity against Stenotrophomonas maltophilia ATCC 13637 at 30 ug/disk after overnight incubation by agar diffusion test. The following applies: read-out: Diameter of inhibition zone. In a few lines:
as §2

Experiment [25] concerns Escherichia coli. Briefly: Antibacterial activity against Escherichia coli ATCC 25922 at 30 ug/disk after overnight incubation by agar diffusion test. The following applies: read-out: Diameter of inhibition zone. In a few lines:
as §2

Experiment [26] relates to Klebsiella pneumoniae subsp. pneumoniae. The experiment is described as follows: Antibacterial activity against Klebsiella pneumoniae subsp. pneumoniae ATCC 13833 at 30 ug/disk after overnight incubation by agar diffusion test. The following applies: read-out: Diameter of inhibition zone. Summed up:
as §2

Experiment [27] relates to Staphylococcus aureus. Briefly: Antibacterial activity against Staphylococcus […] at 30 ug/disk after overnight incubation by agar diffusion test. To be noted: read-out: Diameter of inhibition zone. Summed up: as §2
Experiment [28] relates to Bacillus cereus. Briefly: Antibacterial activity against Bacillus cereus ATCC 11778 at 30 ug/disk after overnight incubation by agar diffusion test. To be noted: read-out: Diameter of inhibition zone. In a few lines: as §2

As for GENTAMICIN, the inhibition zone (IZ) in experiment [1] came to 22 mm; in experiment [2] it was 20 mm; with Streptococcus agalactiae [3], 18 mm; in the experiment with Bacillus cereus [4] it was 22 mm.

As for `CCCC[S+]([O-])SC` (stereo not drawn), the zone of inhibition at 10 µg/disc in the experiment with Pseudomonas aeruginosa [5] worked out at 0 mm; in [1], 0 mm; in the experiment with Staphylococcus aureus [9], 8 mm; in experiment [2], 0 mm; in the experiment on Escherichia coli [13] it was 0 mm; with Streptococcus agalactiae [3], 0 mm. Moreover, in the experiment on Bacillus cereus [4], the zone of inhibition at 10 µg/disc stood at 0 mm. For the same compound, the zone of inhibition at 500 µg/disc in experiment [6] worked out at 18 mm; in the experiment on Bacillus cereus [12] it was 34 mm; in [15], 14 mm; in the experiment with Streptococcus agalactiae [16] it was 0 mm; in the experiment on Escherichia coli [17], 24 mm; in the experiment with Staphylococcus aureus [20], 38 mm. In addition, the zone of inhibition at 500 µg/disc in the experiment with Pseudomonas aeruginosa [21] stood at 8 mm. Also, the zone of inhibition at 250 µg/disc was determined as 22 mm in the experiment with Escherichia coli [7]; 30 mm in the experiment with Bacillus cereus [8]; 30 mm in the experiment with Staphylococcus aureus [10]; 12 mm in [11]; 0 mm in the experiment on Streptococcus agalactiae [14]; 0 mm in the experiment on Pseudomonas aeruginosa [18]. The zone of inhibition at 250 µg/disc in experiment [19] worked out at 16 mm.

Consider `CCCCS[S+](C)[O-]` (stereo not drawn), for which the zone of inhibition at 10 µg/disc (with Pseudomonas aeruginosa [5]; in [1]; in the experiment on Staphylococcus aureus [9]; in experiment [2]; with Escherichia coli [13]; in the experiment with Streptococcus agalactiae [3]) was 0 mm in each case. The zone of inhibition at 10 µg/disc in the experiment on Bacillus cereus [4] was 0 mm. Also, the zone of inhibition at 500 µg/disc in [6] came to 20 mm; in the experiment with Bacillus cereus [12] it was 28 mm; in [15] it was 17 mm; in the experiment with Streptococcus agalactiae [16], 24 mm; in the experiment on Escherichia coli [17], 20 mm; in the experiment with Staphylococcus aureus [20], 26 mm. Also, the zone of inhibition at 500 µg/disc with Pseudomonas aeruginosa [21] was determined as 0 mm. In addition, the zone of inhibition at 250 µg/disc with Escherichia coli [7] was determined as 14 mm; in the experiment on Bacillus cereus [8] it was 22 mm; with Staphylococcus aureus [10], 20 mm; in experiment [11], 12 mm; in the experiment with Streptococcus agalactiae [14], 16 mm; with Pseudomonas aeruginosa [18], 0 mm. The zone of inhibition at 250 µg/disc in experiment [19] turned out to be 12 mm.

Take `CN(C)[C@@H]1C(O)=C(C(N)=O)C(=O)[C@@]2(O)C(O)=C3C(=O)c4c(O)cccc4[C@@](C)(O)[C@H]3C[C@@H]12` [TETRACYCLINE]: the zone of inhibition at 30 µg/disc in the experiment on Streptococcus agalactiae [22] turned out to be 28 mm; in the experiment with Pseudomonas aeruginosa [23], 10 mm; in [24] it was 13 mm; in the experiment with Escherichia coli [25], 18 mm; in experiment [26], 18 mm; in the experiment on Staphylococcus aureus [27], 20 mm. Also, the zone of inhibition at 30 µg/disc in the experiment with Bacillus cereus [28] came out at 27 mm.

For `CCCCS[S+]([O-])CCCC` (stereo not drawn), the zone of inhibition at 10 µg/disc amounted to 0 mm with Pseudomonas aeruginosa [5]; 0 mm in experiment [1]; 10 mm with Staphylococcus aureus [9]; 0 mm in experiment [2]; 0 mm in the experiment on Escherichia coli [13]; 0 mm with Streptococcus agalactiae [3]. Further, the zone of inhibition at 10 µg/disc with Bacillus cereus [4] was found to be 8 mm. In addition, the zone of inhibition at 500 µg/disc in experiment [6] came to 8 mm; with Bacillus cereus [12] it was 40 mm; in experiment [15], 16 mm; in the experiment on Streptococcus agalactiae [16] it was 34 mm; in the experiment with Escherichia coli [17], 16 mm; in the experiment on Staphylococcus aureus [20] it was 38 mm. For the same compound, in the experiment with Pseudomonas aeruginosa [21], the zone of inhibition at 500 µg/disc is 0 mm. For the same compound, the zone of inhibition at 250 µg/disc with Escherichia coli [7] amounted to 10 mm; in the experiment on Bacillus cereus [8] it was 34 mm; in the experiment with Staphylococcus aureus [10], 34 mm; in experiment [11], 8 mm; in the experiment with Streptococcus agalactiae [14] it was 30 mm; in the experiment on Pseudomonas aeruginosa [18], 0 mm. Further, the zone of inhibition at 250 µg/disc in experiment [19] came out at 8 mm.

As to `CC1(C)S[C@@H]2[C@H](NC(=O)[C@H](N)c3ccccc3)C(=O)N2[C@H]1C(=O)O` [AMPICILLIN], the zone of inhibition at 10 µg/disc in the experiment with Pseudomonas aeruginosa [5] was 0 mm; in experiment [1] it was 0 mm; in the experiment with Staphylococcus aureus [9] it was 38 mm; in experiment [2], 0 mm; in the experiment on Escherichia coli [13] it was 18 mm; with Streptococcus agalactiae [3], 30 mm. For the same compound, in the experiment on Bacillus cereus [4], the zone of inhibition at 10 µg/disc was determined as 7 mm.

Consider `O=C(N[C@H](CO)[C@H](O)c1ccc([N+](=O)[O-])cc1)C(Cl)Cl` [CHLORAMPHENICOL], for which the zone of inhibition at 30 µg/disc is 23 mm in the experiment on Streptococcus agalactiae [22]; 0 mm with Pseudomonas aeruginosa [23]; 22 mm in experiment [24]; 20 mm with Escherichia coli [25]; 24 mm in experiment [26]; 18 mm in the experiment on Staphylococcus aureus [27]. Also, the zone of inhibition at 30 µg/disc in the experiment with Bacillus cereus [28] was determined as 20 mm.
